Data as given in ChEMBL document CHEMBL2440089, “CoMFA studies and in vitro evaluation of some 3-substituted benzylthio quinolinium salts as anticryptococcal agents” (Bioorg Med Chem, 2013).

What was measured:
Vero [1] = test: Cytotoxicity against african green monkey Vero cells after 48 hrs by Neutral Red dye assay; assay type: cell-based; conditions: chlorocebus sabaeus
How it was run: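 Kidney […] (VERO) cells were seeded at 25,000 cells/well and incubated for 24 h, then exposed to samples for 48 h. Viable cells were counted by Neutral Red dye uptake. IC50 was taken from growth-inhibition versus concentration curves. Doxorubicin served as the positive control and DMSO as the vehicle control.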

Cryptococcus neoformans = test: Antifungal activity against Cryptococcus neoformans ATCC 90113 by CLSI method; assay type: functional, organism-based
How it was run: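 Test samples in DMSO were serially diluted in saline and run in duplicate in Sabouraud dextrose broth, with final concentrations starting at 20 μg/mL. Absorbance at 530 nm was read before and after incubation. Each plate carried growth, solvent and media-blank controls, with amphotericin B as the drug control. IC50 (50% inhibition relative to controls) was obtained by curve fitting.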

Vero [2] = test: Cytotoxicity against african green monkey Vero cells at 10 ug/ml after 48 hrs by Neutral Red dye assay; assay type: cell-based; conditions: chlorocebus sabaeus

Compound | IC50 (Cryptococcus neoformans; read-out: IC50) | IC50 (Cryptococcus neoformans; read-out: pIC50 (converted)) | Activity (Vero [1]) | Activity (Vero [2])
[I-].c1ccc(Sc2cc3ccccc3[n+](CCCCCC3CCCCC3)c2)cc1 | – | – | 8.89 µM | –
Cc1ccccc1Sc1cc2ccccc2[n+](CCCCCC2CCCCC2)c1.[I-] | – | – | 7.53 µM | –
Cc1cccc(Sc2cc3ccccc3[n+](CCCCCC3CCCCC3)c2)c1.[I-] | – | – | 6.96 µM | –
Cc1ccc(Sc2cc3ccccc3[n+](CCCCCC3CCCCC3)c2)cc1.[I-] | – | – | 5.27 µM | –
Oc1ccccc1Sc1cc2ccccc2[n+](CCCCCC2CCCCC2)c1.[I-] | – | – | 17.4 µM | –
Oc1cccc(Sc2cc3ccccc3[n+](CCCCCC3CCCCC3)c2)c1.[I-] | 2340 nM | 2340 nM | – | Non-toxic
Oc1ccc(Sc2cc3ccccc3[n+](CCCCCC3CCCCC3)c2)cc1.[I-] | – | – | – | Non-toxic
FC(F)(F)c1ccccc1Sc1cc2ccccc2[n+](CCCCCC2CCCCC2)c1.[I-] | 3740 nM | 3740 nM | – | Non-toxic
FC(F)(F)c1cccc(Sc2cc3ccccc3[n+](CCCCCC3CCCCC3)c2)c1.[I-] | – | – | – | Non-toxic
FC(F)(F)c1ccc(Sc2cc3ccccc3[n+](CCCCCC3CCCCC3)c2)cc1.[I-] | – | – | – | Non-toxic
COc1ccc(Sc2cc3ccccc3[n+](CCCCCC3CCCCC3)c2)cc1.[I-] | 731 nM | 731 nM | 7.67 µM | –
[I-].c1ccc(CSc2cc3ccccc3[n+](CCCCCC3CCCCC3)c2)cc1 | 301 nM | 301 nM | – | Non-toxic
Clc1ccccc1CSc1cc2ccccc2[n+](CCCCCC2CCCCC2)c1.[I-] | 1350 nM | 1350 nM | – | Non-toxic
[I-].[O-][S+](c1ccc(F)cc1)c1cc2ccccc2[n+](CCCCCc2ccccc2)c1 (stereo not given) | 27500 nM | 27500 nM | – | Non-toxic
[I-].[O-][S+](c1ccc(C(F)(F)F)cc1)c1cc2ccccc2[n+](CCCCCc2ccccc2)c1 (stereo not given) | 10000 nM | – | 21.4 µM | –
Fc1ccccc1CSc1cc2ccccc2[n+](CCCCCC2CCCCC2)c1.[I-] | 948 nM | 948 nM | – | Non-toxic
Fc1cccc(CSc2cc3ccccc3[n+](CCCCCC3CCCCC3)c2)c1.[I-] | 711 nM | 711 nM | – | Non-toxic
Fc1ccc(CSc2cc3ccccc3[n+](CCCCCC3CCCCC3)c2)cc1.[I-] | 677 nM | 678 nM | – | Non-toxic
COc1ccc(CSc2cc3ccccc3[n+](CCCCCC3CCCCC3)c2)cc1.[I-] | 2150 nM | 2150 nM | – | Non-toxic
Brc1cccc(CSc2cc3ccccc3[n+](CCCCCC3CCCCC3)c2)c1.[I-] | 360 nM | 361 nM | – | Non-toxic
Brc1ccc(CSc2cc3ccccc3[n+](CCCCCC3CCCCC3)c2)cc1.[I-] | 369 nM | 370 nM | – | Non-toxic
C[C@@H]1[C@H](O)[C@@H](C)/C=C/C=C/C=C/C=C/C=C/C=C/C=C/[C@H](O[C@@H]2O[C@H](C)[C@@H](O)[C@H](N)[C@@H]2O)C[C@@H]2O[C@](O)(C[C@@H](O)C[C@@H](O)[C@H](O)CC[C@@H](O)C[C@@H](O)CC(=O)O[C@H]1C)C[C@H](O)[C@H]2C(=O)O [AMPHOTERICIN B] | 422 nM | – | 7.03 µM | –

Continued by falling IC50 (Cryptococcus neoformans; read-out: IC50), values first:

IC50 (Cryptococcus neoformans; read-out: IC50) | IC50 (Cryptococcus neoformans; read-out: pIC50 (converted)) | Compound | Activity (Vero [1]) | Activity (Vero [2])
43300 nM | 43300 nM | C[n+]1c2ccccc2cc2[n-]c3ccccc3c21 [CRYPTOLEPINE] | 8.88 µM | –
18500 nM | 18500 nM | COc1cccc(Sc2cc3ccccc3[n+](CCCCCC3CCCCC3)c2)c1.[I-] | 8.22 µM | –
14900 nM | – | [I-].[O-][S+](c1ccc(Br)cc1)c1cc2ccccc2[n+](CCCCCc2ccccc2)c1 (stereo not given) | – | Non-toxic
13200 nM | 13200 nM | Fc1cccc(Sc2cc3ccccc3[n+](CCCCCC3CCCCC3)c2)c1.[I-] | 1.23 µM | –
10900 nM | 10900 nM | [I-].[O-][S+](c1cccc(C(F)(F)F)c1)c1cc2ccccc2[n+](CCCCCc2ccccc2)c1 (stereo not given) | – | Non-toxic
9250 nM | 9250 nM | [I-].[O-][S+](c1cc2ccccc2[n+](CCCCCc2ccccc2)c1)c1ccccc1C(F)(F)F (stereo not given) | – | Non-toxic
9080 nM | 9080 nM | [I-].[O-][S+](c1cc2ccccc2[n+](CCCCCc2ccccc2)c1)c1ccccc1Br (stereo not given) | – | Non-toxic
9040 nM | 9040 nM | Oc1ccc(CSc2cc3ccccc3[n+](CCCCCC3CCCCC3)c2)cc1.[I-] | – | Non-toxic
1130 nM | 1130 nM | Brc1ccccc1CSc1cc2ccccc2[n+](CCCCCC2CCCCC2)c1.[I-] | – | Non-toxic
883 nM | 883 nM | CC(C)(C)c1ccc(CSc2cc3ccccc3[n+](CCCCCC3CCCCC3)c2)cc1.[I-] | – | Non-toxic
769 nM | 769 nM | Cc1cccc(CSc2cc3ccccc3[n+](CCCCCC3CCCCC3)c2)c1.[I-] | 4.95 µM | –
623 nM | 624 nM | COc1ccccc1CSc1cc2ccccc2[n+](CCCCCC2CCCCC2)c1.[I-] | – | Non-toxic
606 nM | 607 nM | COc1cccc(CSc2cc3ccccc3[n+](CCCCCC3CCCCC3)c2)c1.[I-] | – | Non-toxic
458 nM | 458 nM | Cc1ccc(CSc2cc3ccccc3[n+](CCCCCC3CCCCC3)c2)cc1.[I-] | 6.78 µM | –
416 nM | 417 nM | FC(F)(F)c1ccc(CSc2cc3ccccc3[n+](CCCCCC3CCCCC3)c2)cc1.[I-] | 7.94 µM | –
88 nM | 88.3 nM | Clc1ccc(CSc2cc3ccccc3[n+](CCCCCC3CCCCC3)c2)cc1.[I-] | 2.3 µM | –
